Measured values pooled from the literature.
Each line is one published result; the experiments were not run side by side.
Target: Dual specificity protein kinase CLK3 (CLK3, Homo sapiens, UniProt P49761)
Method: competition with immobilised ligand

Compound | effect on | concentration | remaining binding [%]
O=C(NCCCN1CCOCC1)c1ccc(Nc2ncc(Cl)c(-c3ccc(Cl)s3)n2)cc1 | binding | 1 µM | 37
O=S(=O)(NC1CCC(c2cc(F)ccc2F)(S(=O)(=O)c2ccc(Cl)cc2)CC1)C(F)(F)F (centres unmarked) | cell-free assay | 1 µM | 86
Nc1ncc2c(n1)-c1c([nH]c3ccc(C#CC4CC4)cc13)CCCC2 | binding | 1 µM | 96
FC(F)(F)Oc1cccc(-c2cnc3ccc(-c4ccncc4)nn23)c1 | cell-free assay | 5 µM | 8.1
CN(CCCC(F)(F)F)c1nccc(-c2cnn3ncccc23)n1 | binding | 1 µM | 84
C[C@@H](c1ccc(-n2cnc3c(N)ncnc32)cc1)N1CCc2nn(C)c(Cc3ccccc3)c2C1=O | binding | 0.1 µM | 71
O=C1CCc2cc(Nc3cc(OC4CCOCC4)c([N+](=O)[O-])cc3Cl)ccc2N1 | cell-free assay | 1 µM | 100
CNC(=O)[C@@H]1CC[C@@H](n2c(-c3ccc4cnccc4c3)nc3ccc(C(=O)NCc4cccc(C(N)=O)c4)cc32)C1 | binding | 1 µM | 100
CCOC(=O)c1cc2cc(-c3cc(C(=O)NCc4ccc(C(=O)O)cc4)nn3C)ccc2[nH]1 | cell-free assay | 0.1 µM | 83
O=C(NCCCN1CCOCC1)c1ccc(Nc2nccc(-c3cc4ccccc4s3)n2)cc1 | binding | 1 µM | 84
O=C(Nc1c[nH]nc1C(=O)NC1CCNCC1)c1cc(F)cc(F)c1 | binding | 1 µM | 100
O=C(NCCCC1CCCCC1)c1ccc(CNC(=O)c2cnn(-c3ccccc3)c2C(F)(F)F)cc1 | cell-free assay | 0.1 µM | 100
COc1cnc(Nc2cccc(S(N)(=O)=O)c2)nc1N1CCN(c2ccccc2)CC1 | binding | 1 µM | 97
Cc1cnc(Nc2ccc(C(=O)N3CCC(N4CCCC4)CC3)cc2)nc1-c1cc2ccccc2s1 | binding | 1 µM | 7
